From ChEMBL document CHEMBL3870351, “Synthesis of 2-methyl-1,4-naphthoquinones with higher gamma-glutamyl carboxylase activity than MK-4 both in vitro and in vivo” (Bioorg Med Chem Lett, 2017)
Activity calls are given as the source filed them. No cut-off for these calls is given here.

Key:
[1] = target: T1, Vitamin K-dependent gamma-carboxylase (Homo sapiens) (UniProt P38435); assay: Activation of gamma-glutamyl carboxylase in human MG63 cells assessed as increase in carboxylated osteocalcin level at 50 nM after 72 hrs by enzyme immuno assay; assay type: cell-based; conditions: MG-63
T1 sequence (whole entry): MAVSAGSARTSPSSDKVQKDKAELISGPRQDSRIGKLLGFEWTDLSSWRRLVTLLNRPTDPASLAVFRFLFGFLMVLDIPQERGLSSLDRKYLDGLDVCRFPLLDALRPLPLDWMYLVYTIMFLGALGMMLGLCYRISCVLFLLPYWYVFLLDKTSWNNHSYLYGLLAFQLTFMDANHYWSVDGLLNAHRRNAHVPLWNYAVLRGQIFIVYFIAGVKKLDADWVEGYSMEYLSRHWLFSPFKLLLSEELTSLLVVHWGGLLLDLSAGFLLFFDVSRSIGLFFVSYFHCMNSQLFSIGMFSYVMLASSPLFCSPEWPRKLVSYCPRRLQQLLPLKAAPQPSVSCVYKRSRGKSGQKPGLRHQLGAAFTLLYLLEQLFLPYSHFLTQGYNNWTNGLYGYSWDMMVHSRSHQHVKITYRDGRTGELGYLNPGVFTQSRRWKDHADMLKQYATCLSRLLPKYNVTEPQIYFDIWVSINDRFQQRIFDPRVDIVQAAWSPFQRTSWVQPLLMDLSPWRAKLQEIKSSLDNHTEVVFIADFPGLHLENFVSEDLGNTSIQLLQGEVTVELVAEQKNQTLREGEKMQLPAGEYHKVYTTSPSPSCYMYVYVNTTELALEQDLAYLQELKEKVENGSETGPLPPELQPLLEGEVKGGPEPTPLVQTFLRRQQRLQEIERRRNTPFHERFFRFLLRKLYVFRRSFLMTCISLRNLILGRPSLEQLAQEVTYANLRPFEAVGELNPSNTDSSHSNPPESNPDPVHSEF
Method in brief: (§1)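 Human osteosarcoma MG63 cells; uncarboxylated (ucOC) and carboxylated (cOC) osteocalcin measured in culture media/supernatants; untreated controls received no vitamin K or analogue; run in triplicate.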

[2] = target: T1, Vitamin K-dependent gamma-carboxylase (Homo sapiens); assay: Activation of gamma-glutamyl carboxylase in human MG63 cells assessed as reduction in un-carboxylated osteocalcin level at 50 nM after 72 hrs by enzyme immuno assay; assay type: cell-based; conditions: MG-63; method in brief: as §1
[3] = Cytotoxicity against human MG63 cells assessed as decrease in cell viability up to 500 nM by MTT assay; assay type: toxicity, cell-based; conditions: mg-63
Method in brief: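 MG63 cells; cell viability measured with compounds at concentrations up to 500 nM.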

[4] = organism: Rattus norvegicus; assay: Restoration of prothrombin activity in vitamin-K deficient diet fed Wistar-Kyoto rat assessed as plasma prothrombin level at 5 ug/g of food for 2 days by one-stage PT-based clotting assay (reference value: 60%); assay type: functional
[5] = organism: Rattus norvegicus; assay: Restoration of prothrombin activity in vitamin-K deficient diet fed Wistar-Kyoto rat assessed as plasma prothrombin level at 5 ug/g of food for 5 days by one-stage PT-based clotting assay (reference value: 60%); assay type: functional
[6] = organism: Rattus norvegicus; assay: Toxicity in vitamin-K deficient diet fed Wistar-Kyoto rat assessed as change in body weight at 0.5 ug/g of food for 5 days; assay type: organism-based; conditions: in vivo, po, 120 h
[7] = organism: Rattus norvegicus; assay: Toxicity in vitamin-K deficient diet fed Wistar-Kyoto rat assessed as change in body weight at 5 ug/g of food for 2 to 5 days; assay type: organism-based; conditions: in vivo, po

With `CC(C)=CCC/C(C)=C/CC/C(C)=C/CC/C(C)=C/CC1=C(C)C(=O)c2ccccc2C1=O` the Activity [1] was “Active” and the Activity [2] was “Active”.

With `CCCCCCCCCCCCCCNC(=O)CC1=C(C)C(=O)c2ccccc2C1=O` the Activity [3] was “Non-Toxic”, the Activity [1] was “Active” and the Activity [4] was 107%. The Activity [5] was 106%, the Activity [6] was “Non-Toxic” and the Activity [7] was “Non-Toxic”. The Activity [2] was “Active”.

For `CC1=CC(=O)c2ccccc2C1=O` [MENADIONE], the Activity [3] was “Non-Toxic”.

In the case of `CCCCCCCCCCCCCCCCCNC(=O)CC1=C(C)C(=O)c2ccccc2C1=O`, the Activity [3] is reported as “Non-Toxic” and the Activity [2] is reported as “Active”.

With `CC1=C(Br)C(=O)c2ccccc2C1=O` the Activity [3] was “Non-Toxic”.

In the case of `COc1c(C)c(Br)c(OC)c2ccccc12`, the Activity [3] is reported as “Non-Toxic”.

In the case of `COc1c(C)c(CC(=O)O)c(OC)c2ccccc12`, the Activity [3] is reported as “Non-Toxic”, the Activity [1] is reported as “Active” and the Activity [2] is reported as “Active”.

With `CCCCCCCCCCCCCCCCCCNC(=O)CC1=C(C)C(=O)c2ccccc2C1=O` the Activity [3] was “Non-Toxic” and the Activity [2] was “Active”.

With `CCCCCCCCCCCCCCCCNC(=O)CC1=C(C)C(=O)c2ccccc2C1=O` the Activity [3] was “Non-Toxic”, the Activity [1] was “Active” and the Activity [2] was “Active”.

With `CC1=C(CC(=O)O)C(=O)c2ccccc2C1=O` the Activity [3] was “Non-Toxic”, the Activity [1] was “Active” and the Activity [2] was “Active”.

With `CCOC(=O)Cc1c(C)c(OC)c2ccccc2c1OC` the Activity [3] was “Non-Toxic”.

In the case of `CCOC(=O)CC1=C(C)C(=O)c2ccccc2C1=O`, the Activity [3] is reported as “Non-Toxic”, the Activity [1] is reported as “Active” and the Activity [2] is reported as “Active”.
